From ChEMBL document CHEMBL2331548, “Identification of N-acyl 4-(3-pyridonyl)phenylalanine derivatives and their orally active prodrug esters as dual acting α4β1 and α4β7 receptor antagonists” (Bioorg Med Chem Lett, 2013)
pIC50: −log10 of the molar value. In brackets after ≈: the same amount, converted by molar mass. Activity calls are given as the source filed them. The calls are words filed in the database; no cut-off is given here.

What was measured:
[1] = Oral bioavailability in dog; type: ADME, organism-based, Canis lupus familiaris; details: in vivo
[2] = Stability in simulated intestinal fluid at pH 7.5 assessed as half life; type: physicochemical; details: simulated gi fluid
[3] = Solubility in water; type: physicochemical
hERG (KCNH2) = hERG (KCNH2) (Homo sapiens, UniProt Q12809); assay: Inhibition of human ERG
hERG (KCNH2), sequence (Q12809 whole entry): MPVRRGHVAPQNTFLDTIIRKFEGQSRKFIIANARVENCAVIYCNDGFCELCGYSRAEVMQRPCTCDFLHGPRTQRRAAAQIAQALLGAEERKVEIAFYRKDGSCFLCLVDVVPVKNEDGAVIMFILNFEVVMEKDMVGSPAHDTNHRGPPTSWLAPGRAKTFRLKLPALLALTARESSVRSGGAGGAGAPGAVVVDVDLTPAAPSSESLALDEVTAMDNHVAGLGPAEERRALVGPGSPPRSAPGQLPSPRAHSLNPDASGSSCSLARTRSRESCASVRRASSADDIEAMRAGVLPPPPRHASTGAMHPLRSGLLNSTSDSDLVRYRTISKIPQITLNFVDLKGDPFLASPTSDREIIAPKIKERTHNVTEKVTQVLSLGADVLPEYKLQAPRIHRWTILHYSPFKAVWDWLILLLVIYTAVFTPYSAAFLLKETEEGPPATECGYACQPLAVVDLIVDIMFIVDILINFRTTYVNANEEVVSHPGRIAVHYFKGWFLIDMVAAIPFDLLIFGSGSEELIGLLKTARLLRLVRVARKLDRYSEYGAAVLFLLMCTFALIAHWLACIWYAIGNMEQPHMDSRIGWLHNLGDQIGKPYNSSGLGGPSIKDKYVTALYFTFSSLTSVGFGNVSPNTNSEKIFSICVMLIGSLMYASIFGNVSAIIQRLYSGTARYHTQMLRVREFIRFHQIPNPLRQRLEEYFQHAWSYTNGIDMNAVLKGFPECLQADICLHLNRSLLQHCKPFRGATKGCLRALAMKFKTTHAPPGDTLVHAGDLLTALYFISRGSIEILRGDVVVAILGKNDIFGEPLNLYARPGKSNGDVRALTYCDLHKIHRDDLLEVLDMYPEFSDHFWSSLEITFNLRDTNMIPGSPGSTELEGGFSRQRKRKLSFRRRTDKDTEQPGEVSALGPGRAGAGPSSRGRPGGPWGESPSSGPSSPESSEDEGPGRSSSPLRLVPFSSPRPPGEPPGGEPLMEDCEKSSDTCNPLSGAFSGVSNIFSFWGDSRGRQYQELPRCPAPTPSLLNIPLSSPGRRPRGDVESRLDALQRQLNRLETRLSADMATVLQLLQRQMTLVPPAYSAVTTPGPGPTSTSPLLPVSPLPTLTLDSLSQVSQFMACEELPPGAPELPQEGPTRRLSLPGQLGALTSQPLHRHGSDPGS

[4] = Oral bioavailability in rat; type: ADME, organism-based; details: in vivo
[5] = Solubility in simulated gastric fluid at pH 2.0; type: physicochemical
[6] = Apparent permeability across human Caco2 cells; type: ADME, cell-based; details: Caco-2
[7] = target: Integrin alpha-4/beta-7 (Homo sapiens) (UniProt P13612+P26010); assay: Inhibition of human MAdCAM1 binding to integrin alpha4beta7 receptor in human RPMI 8866 cells labeled with Calcein AM relative to RO0270608; type: cell-based
Procedure, shortened: (§1)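 Serially diluted compound tested for blocking adhesion of Calcein AM-labelled cells to recombinant human counter-ligand: RAMOS cells on VCAM-1 (α4β1) and RPMI 8866 cells on MAdCAM-1 (α4β7). Cells activated beforehand in Mn2+-containing binding buffer for maximal activation. IC50 taken from fluorescence; RO0270608 run on every plate, and relative potency expressed as fold versus this control because cell activity drifted with passage.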

Integrin alpha-4/beta-7 = target: T1, Integrin alpha-4/beta-7 (Homo sapiens, UniProt P13612+P26010); assay: Inhibition of human MAdCAM1 binding to integrin alpha4beta7 receptor in human RPMI 8866 cells labeled with Calcein AM; type: cell-based; procedure, shortened: as §1
T1 sequence (P13612 whole entry): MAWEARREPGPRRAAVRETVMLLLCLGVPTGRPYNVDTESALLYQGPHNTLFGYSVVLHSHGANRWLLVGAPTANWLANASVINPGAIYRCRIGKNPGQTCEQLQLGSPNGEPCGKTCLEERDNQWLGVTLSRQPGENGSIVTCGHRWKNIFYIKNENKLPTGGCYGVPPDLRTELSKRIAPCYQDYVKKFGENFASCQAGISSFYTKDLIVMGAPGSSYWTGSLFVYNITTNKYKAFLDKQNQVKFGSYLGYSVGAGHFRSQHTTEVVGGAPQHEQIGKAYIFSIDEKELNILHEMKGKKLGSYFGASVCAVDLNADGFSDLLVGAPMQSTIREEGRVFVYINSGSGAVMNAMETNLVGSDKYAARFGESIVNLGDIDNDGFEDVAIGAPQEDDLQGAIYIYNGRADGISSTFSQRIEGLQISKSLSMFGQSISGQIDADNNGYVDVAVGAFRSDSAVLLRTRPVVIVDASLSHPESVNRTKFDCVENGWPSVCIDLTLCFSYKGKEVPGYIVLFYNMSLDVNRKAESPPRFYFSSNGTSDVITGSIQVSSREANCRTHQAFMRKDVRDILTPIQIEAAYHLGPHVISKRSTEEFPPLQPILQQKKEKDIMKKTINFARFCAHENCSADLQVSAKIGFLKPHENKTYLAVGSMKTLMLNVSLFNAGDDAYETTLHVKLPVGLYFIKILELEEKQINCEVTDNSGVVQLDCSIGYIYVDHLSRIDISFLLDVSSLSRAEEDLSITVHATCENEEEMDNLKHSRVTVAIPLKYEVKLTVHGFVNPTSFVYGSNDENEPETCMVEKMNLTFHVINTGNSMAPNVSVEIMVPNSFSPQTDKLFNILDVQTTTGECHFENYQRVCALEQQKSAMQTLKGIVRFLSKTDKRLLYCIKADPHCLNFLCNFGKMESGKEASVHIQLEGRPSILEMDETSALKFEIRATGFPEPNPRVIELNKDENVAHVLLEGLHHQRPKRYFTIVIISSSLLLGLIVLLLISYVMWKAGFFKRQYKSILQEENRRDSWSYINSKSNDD
T1 sequence (P26010 whole entry): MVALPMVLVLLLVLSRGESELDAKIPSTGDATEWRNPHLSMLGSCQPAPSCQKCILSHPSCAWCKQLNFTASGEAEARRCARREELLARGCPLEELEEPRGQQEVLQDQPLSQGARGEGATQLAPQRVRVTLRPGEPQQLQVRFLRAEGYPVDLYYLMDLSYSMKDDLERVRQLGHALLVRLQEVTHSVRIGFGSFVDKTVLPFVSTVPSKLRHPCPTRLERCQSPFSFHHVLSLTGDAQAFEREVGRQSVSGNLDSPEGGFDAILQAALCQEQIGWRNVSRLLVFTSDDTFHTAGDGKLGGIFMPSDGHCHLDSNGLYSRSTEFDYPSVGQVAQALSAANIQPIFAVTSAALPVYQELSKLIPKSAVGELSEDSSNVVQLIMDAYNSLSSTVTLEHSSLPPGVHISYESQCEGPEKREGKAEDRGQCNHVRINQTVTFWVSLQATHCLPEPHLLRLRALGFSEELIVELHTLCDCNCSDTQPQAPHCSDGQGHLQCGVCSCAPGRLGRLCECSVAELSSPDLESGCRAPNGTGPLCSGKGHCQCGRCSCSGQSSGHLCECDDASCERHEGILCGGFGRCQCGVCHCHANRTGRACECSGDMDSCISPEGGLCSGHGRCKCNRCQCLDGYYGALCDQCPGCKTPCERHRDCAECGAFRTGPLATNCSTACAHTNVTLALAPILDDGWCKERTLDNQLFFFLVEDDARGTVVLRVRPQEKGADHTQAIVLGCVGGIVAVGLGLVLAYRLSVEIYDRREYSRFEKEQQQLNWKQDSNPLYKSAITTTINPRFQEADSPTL

[8] = Clearance in monkey at 15 mg/kg, iv; details: cynomolgus monkey, in vivo
[9] = Clearance in dog at 10 mg/kg, iv; type: ADME, organism-based, Canis lupus familiaris; parameters: dose 10 mg/kg, route intravenous; details: in vivo
Procedure, shortened: (§2)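 Intravenous pharmacokinetics of the acid: rat and dog dosed at 10 mg/kg, monkey at 15 mg/kg. AUC (ng h/mL), clearance (mL/min/kg) and Vss (mL/kg) derived from plasma levels.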

[10] = AUC in rat at 10 mg/kg, iv; type: ADME, organism-based; parameters: dose 10 mg/kg, route intravenous; details: plasma; procedure, shortened: as §2
[11] = AUC in dog at 10 mg/kg, iv; type: ADME, organism-based, Canis lupus familiaris; parameters: dose 10 mg/kg, route intravenous; details: plasma; procedure, shortened: as §2
Integrin alpha-4/beta-1 [12] = target: T2, Integrin alpha-4/beta-1 (Homo sapiens, UniProt P05556+P13612); assay: Inhibition of human VCAM1 binding to integrin alpha4beta1 receptor in human Ramos cells labeled with Calcein AM relative to RO0270608; type: cell-based; procedure, shortened: as §1
T2 sequence (P05556 whole entry, one chain of several): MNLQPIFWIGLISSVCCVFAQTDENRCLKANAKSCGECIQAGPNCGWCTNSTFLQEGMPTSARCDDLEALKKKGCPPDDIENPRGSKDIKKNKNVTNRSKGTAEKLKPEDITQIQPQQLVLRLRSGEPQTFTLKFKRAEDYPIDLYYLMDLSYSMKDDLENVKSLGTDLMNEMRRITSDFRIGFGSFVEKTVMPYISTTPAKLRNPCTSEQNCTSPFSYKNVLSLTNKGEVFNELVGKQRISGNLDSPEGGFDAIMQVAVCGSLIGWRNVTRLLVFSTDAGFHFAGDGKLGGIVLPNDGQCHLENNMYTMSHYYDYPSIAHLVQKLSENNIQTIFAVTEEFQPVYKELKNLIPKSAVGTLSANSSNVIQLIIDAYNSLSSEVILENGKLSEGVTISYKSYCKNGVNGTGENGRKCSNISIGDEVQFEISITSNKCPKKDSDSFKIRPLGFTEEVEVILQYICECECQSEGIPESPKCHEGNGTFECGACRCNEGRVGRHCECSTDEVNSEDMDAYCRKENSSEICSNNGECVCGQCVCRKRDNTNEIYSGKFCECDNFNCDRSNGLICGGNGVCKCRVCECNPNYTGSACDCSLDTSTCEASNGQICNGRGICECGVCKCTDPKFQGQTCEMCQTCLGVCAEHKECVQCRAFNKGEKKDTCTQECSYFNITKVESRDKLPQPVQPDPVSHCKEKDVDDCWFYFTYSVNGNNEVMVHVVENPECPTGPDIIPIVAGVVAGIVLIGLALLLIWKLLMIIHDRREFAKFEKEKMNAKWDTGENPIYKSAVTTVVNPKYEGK

Integrin alpha-4/beta-1 [13] = target: T2, Integrin alpha-4/beta-1; assay: Inhibition of human VCAM1 binding to integrin alpha4beta1 receptor in human Ramos cells labeled with Calcein AM; type: cell-based; procedure, shortened: as §1
[14] = Clearance in rat at 10 mg/kg, iv; type: ADME, organism-based; parameters: dose 10 mg/kg, route intravenous; details: in vivo; procedure, shortened: as §2
[15] = AUC in monkey at 15 mg/kg, iv; details: cynomolgus monkey, plasma
Plasma = assay: Stability in dog plasma assessed as unchanged prodrug level on days 1 and 6; type: ADME, cell-free, Canis lupus familiaris
Procedure, shortened: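 Unchanged prodrug measured in dog plasma on days 1 and 6 of subchronic safety studies after dosing with the ester prodrug.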

Liver microsomes [16] = assay: Stability in rat liver microsomes assessed as prodrug hydrolysis; type: ADME, Microsome
Procedure, shortened: (§3)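 Ester prodrug incubated in liver microsomal preparations from mouse, rat, dog, monkey and human; percent of ester remaining followed at 0, 10, 30 and 90 min. A buffer-only incubation without microsomes served as control.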

Macaca fascicularis [17] = assay: Oral bioavailability in monkey at 30 mg/kg; details: cynomolgus monkey, in vivo
Cynomolgus monkey [18] = assay: Antiinflammatory activity in cynomolgus monkey challenged with aerosolized Ascaris suum extract assessed as reduction in neutrophils influx into lungs at 10 and 30 mg/kg, po administered 2 hrs before antigen challenge measured 24 hrs after antigen challenge; type: functional, organism-based; parameters: dose 30 mg/kg; details: Macaca fascicularis
Procedure, shortened: (§4)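 Cynomolgus monkeys (atopic) dosed orally at 10 or 30 mg/kg, or vehicle, then challenged 2 h later with aerosolized Ascaris suum extract. Bronchiolar lavage fluid collected 24 h post-challenge and inflammatory cells counted by type (macrophages, neutrophils, eosinophils, lymphocytes, total) as cells ×10^4/mL.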

Canis familiaris [19] = assay: AUC in dog assessed as (2S)-2-(2,6-dichlorobenzamido)-3-(4-(2-hydroxy-1,6-dimethyl-4-(trifluoromethyl)-1,2-dihydropyridin-3-yl)phenyl)propanoic acid level at 50 mg/kg, po; type: ADME, organism-based, Canis lupus familiaris, Plasma; parameters: dose 50 mg/kg, route oral; details: in vivo
Procedure, shortened: (§5)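 Ester prodrug given orally (rat and dog 50 mg/kg, monkey 30 mg/kg). Plasma exposure measured as the parent acid, reported as AUC and Cmax; bioavailability (F%) calculated for the acid.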

Macaca fascicularis [20] = assay: AUC in monkey assessed as (2S)-2-(2,6-dichlorobenzamido)-3-(4-(2-hydroxy-1,6-dimethyl-4-(trifluoromethyl)-1,2-dihydropyridin-3-yl)phenyl)propanoic acid level at 30 mg/kg, po; details: cynomolgus monkey, in vivo
[21] = Solubility in simulated intestinal fluid at pH 7.5; type: physicochemical
Cynomolgus monkey [22] = assay: Antiinflammatory activity in cynomolgus monkey challenged with aerosolized Ascaris suum extract assessed as reduction in total leukocytes influx into lungs at 10 and 30 mg/kg, po administered 2 hrs before antigen challenge measured 24 hrs after antigen challenge; type: functional, organism-based; parameters: dose 30 mg/kg; details: Macaca fascicularis; procedure, shortened: as §4
Canis familiaris [23] = assay: Cmax in dog at 50 mg/kg, po; type: ADME, organism-based, Canis lupus familiaris; parameters: dose 50 mg/kg, route oral; details: in vivo; procedure, shortened: as §5
Liver [24] = assay: Stability in mouse liver microsomes assessed as prodrug hydrolysis; type: ADME, Microsome; procedure, shortened: as §3
Cynomolgus monkey [25] = assay: Antiinflammatory activity in cynomolgus monkey challenged with aerosolized Ascaris suum extract assessed as reduction in eosinophils influx into lungs at 10 and 30 mg/kg, po administered 2 hrs before antigen challenge measured 24 hrs after antigen challenge; type: functional, organism-based; parameters: dose 30 mg/kg; details: Macaca fascicularis; procedure, shortened: as §4
[26] = Stability in monkey liver microsomes assessed as prodrug hydrolysis; type: ADME, Macaca mulatta, Microsome; details: rhesus monkey; procedure, shortened: as §3
Rattus norvegicus [27] = assay: AUC in rat assessed as (2S)-2-(2,6-dichlorobenzamido)-3-(4-(2-hydroxy-1,6-dimethyl-4-(trifluoromethyl)-1,2-dihydropyridin-3-yl)phenyl)propanoic acid level at 50 mg/kg, po; type: ADME, organism-based, Plasma; parameters: dose 50 mg/kg, route oral; details: in vivo; procedure, shortened: as §5
[28] = Oral bioavailability in dog at 50 mg/kg; type: ADME, organism-based, Canis lupus familiaris; details: in vivo; procedure, shortened: as §5
Liver [29] = assay: Stability in dog liver microsomes assessed as prodrug hydrolysis; type: ADME, Canis lupus familiaris, Microsome; procedure, shortened: as §3
Rattus norvegicus [30] = assay: Cmax in rat at 50 mg/kg, po; type: ADME, organism-based; parameters: dose 50 mg/kg, route oral; details: in vivo; procedure, shortened: as §5
Cynomolgus monkey [31] = assay: Antiinflammatory activity in cynomolgus monkey challenged with aerosolized Ascaris suum extract assessed as reduction in lymphocytes influx into lungs at 10 and 30 mg/kg, po administered 2 hrs before antigen challenge measured 24 hrs after antigen challenge; type: functional, organism-based; parameters: dose 30 mg/kg; details: Macaca fascicularis; procedure, shortened: as §4
[32] = Oral bioavailability in rat at 50 mg/kg; type: ADME, organism-based; details: in vivo; procedure, shortened: as §5
Liver microsomes [33] = assay: Stability in human liver microsomes assessed as prodrug hydrolysis; type: ADME, Microsome; procedure, shortened: as §3

## CCOC(=O)[C@H](Cc1ccc(-c2c(C(F)(F)F)cc(C)n(C)c2=O)cc1)NC(=O)c1c(Cl)cccc1Cl
[1]
  bioavailability: 2%
[2]
  Stability: Stable
[3]
  solubility: 6 µg/mL (≈ 10.8 µM)
hERG (KCNH2)
  IC20: 2.7 µM
[4]
  bioavailability: 18%
[5]; simulated gi fluid, BLD = below limit of detection
  solubility: BLD
[6]
  Papp: 27.1 ×10⁻⁶ cm/s

## Cc1cc(C(F)(F)F)c(-c2ccc(C[C@H](NC(=O)c3c(Cl)cccc3Cl)C(=O)O)cc2)c(=O)n1C
[7]
  Ratio IC50: 6.5
Integrin alpha-4/beta-7
  pIC50: 7.38
[8]
  clearance: 3 mL/min/kg
[9]
  clearance: 16.5 mL/min/kg
[10]
  AUC: 10900 ng·h/mL
[11]
  AUC: 10900 ng·h/mL
Integrin alpha-4/beta-1 [12]
  Ratio IC50: 0.81
[6]
  Papp: 0.14 ×10⁻⁶ cm/s
Integrin alpha-4/beta-1 [13]
  pIC50: 7.49
[14]
  clearance: 15.7 mL/min/kg
[15]
  AUC: 35100 ng·h/mL

## Cc1cc(C(F)(F)F)c(-c2ccc(C[C@H](NC(=O)c3c(Cl)cccc3Cl)C(=O)OCCCN3CCOCC3)cc2)c(=O)n1C
Plasma
  Stability: 10%
Liver microsomes [16]
  Stability: Unstable
Macaca fascicularis [17]
  bioavailability: 46%
Cynomolgus monkey [18]
  Activity: Active
Canis familiaris [19]
  AUC: 6420 ng·h/mL
Macaca fascicularis [20]
  AUC: 30150 ng·h/mL
[2]
  Stability: Stable
[21]
  solubility: 330 µg/mL (≈ 504 µM)
Cynomolgus monkey [22]
  Activity: Active
Canis familiaris [23]
  Cmax: 2400 ng/mL
Liver [24]
  Stability: Unstable
Cynomolgus monkey [25]
  Activity: Active
hERG (KCNH2)
  IC20: 2.9 µM
[4]
  bioavailability: 11%
[26]
  Stability: Unstable
Rattus norvegicus [27]
  AUC: 6100 ng·h/mL
[5]; simulated gastric fluid, read-out: solubility
  solubility: 3900 µg/mL (≈ 5960 µM)
[28]
  bioavailability: 13%
Liver [29]
  Stability: Stable
[6]
  Papp: 16.5 ×10⁻⁶ cm/s
Rattus norvegicus [30]
  Cmax: 2500 ng/mL
Cynomolgus monkey [31]
  Activity: Active
[32]
  bioavailability: 11%
Liver microsomes [33]
  Stability: Stable
